Assay results published in PMC9898131 (Nature chemical biology, 2022).

Target: COQ8A^NΔ250 (Homo sapiens, UniProt Q8NI60)
Assay: Differential scanning fluorimetry
Format: binding
Conditions: 100 μM inhibitor, 10 μM COQ8A^NΔ250
Procedure, shortened: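 Recombinant COQ8A^NΔ250 purified on cobalt IMAC resin, exchanged into 20 mM HEPES pH 7.2, 300 mM NaCl, 10% glycerol, 5 mM BME. They were spun briefly, then kept 10 min at room temperature in the dark before melting.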

Chain of COQ8A^NΔ250 (Q8NI60 251-647 limits assumed, stated change not applied): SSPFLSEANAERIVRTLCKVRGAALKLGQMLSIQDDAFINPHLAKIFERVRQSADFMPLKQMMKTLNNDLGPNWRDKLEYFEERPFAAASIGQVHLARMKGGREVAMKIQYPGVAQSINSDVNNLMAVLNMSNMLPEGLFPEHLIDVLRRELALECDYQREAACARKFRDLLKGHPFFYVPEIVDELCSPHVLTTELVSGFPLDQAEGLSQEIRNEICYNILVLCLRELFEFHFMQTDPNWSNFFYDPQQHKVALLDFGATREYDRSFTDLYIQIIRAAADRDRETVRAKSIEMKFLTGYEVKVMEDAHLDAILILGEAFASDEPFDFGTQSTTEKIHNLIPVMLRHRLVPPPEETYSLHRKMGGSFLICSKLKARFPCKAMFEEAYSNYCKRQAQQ

C#Cc1cccc(Nc2ncnc3cc(OCCOC)c(OCCOC)cc23)c1 [erlotinib]
COQ8A melting temperature increase (ΔTm): weak-binding control
